# Publication PMC4927891 (Journal of Alzheimer's Disease, 2015)
# Peptide text beside a SMILES is read from it.
# Key:
# Type in all cases: biochemical
# [1] = molecular target: CDK5/p35 (Homo sapiens, UniProt Q00535); test: Radiometric protein kinase assay, CDK5/p35 phosphotransferase activity; conditions: for % Activity Change 1 μM: peptide 1 μM; for % Activity Change 1 μM / % Activity Change 10 μM / % Activity Change 50 μM / % Activity Change 100 μM / % Activity Change 250 μM / % Activity Change 500 μM: duplicate; for % Activity Change 10 μM: peptide 10 μM; for % Activity Change 50 μM: peptide 50 μM; for % Activity Change 500 μM: peptide 500 μM
# Chain of CDK5/p35 (Q00535 whole entry): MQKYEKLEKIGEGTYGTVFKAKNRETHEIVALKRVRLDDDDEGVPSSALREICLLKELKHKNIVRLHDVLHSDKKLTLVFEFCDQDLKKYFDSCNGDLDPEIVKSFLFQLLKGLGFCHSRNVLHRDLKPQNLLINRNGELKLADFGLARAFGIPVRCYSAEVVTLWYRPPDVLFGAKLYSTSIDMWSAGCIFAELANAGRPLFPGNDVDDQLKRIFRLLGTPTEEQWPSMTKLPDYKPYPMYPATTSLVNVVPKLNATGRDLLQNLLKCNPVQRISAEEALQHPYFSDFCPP
# [2] = molecular target: GSK3β (Homo sapiens, UniProt P49841); test: Radiometric protein kinase assay, GSK3β phosphotransferase activity; conditions: for % Activity Change 1 μM: peptide 1 μM, positive = activation; for % Activity Change 10 μM: peptide 10 μM; for % Activity Change 50 μM: peptide 50 μM; for GSK3β phosphotransferase activity activated by % compared to control / % Activity Change 500 μM: peptide 500 μM
# Chain of GSK3β (P49841 whole entry, species assumed): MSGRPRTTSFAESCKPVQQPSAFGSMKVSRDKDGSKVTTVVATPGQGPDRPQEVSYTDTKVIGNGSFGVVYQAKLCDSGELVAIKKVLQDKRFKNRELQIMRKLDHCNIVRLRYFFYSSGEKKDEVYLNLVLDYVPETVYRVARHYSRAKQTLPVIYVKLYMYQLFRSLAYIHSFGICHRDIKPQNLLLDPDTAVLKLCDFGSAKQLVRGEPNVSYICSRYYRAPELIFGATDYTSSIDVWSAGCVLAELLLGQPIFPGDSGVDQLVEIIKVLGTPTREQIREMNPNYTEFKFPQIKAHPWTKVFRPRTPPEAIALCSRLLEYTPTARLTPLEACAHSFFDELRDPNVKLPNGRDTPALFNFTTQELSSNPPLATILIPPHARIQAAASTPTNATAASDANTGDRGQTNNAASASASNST
# Procedure, shortened: (§1)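 Reaction is started with [γ-33P]ATP (250 μM stock, 0.8 μCi), with peptide at six levels (1–500 μM) or 10% DMSO. Run 30°C, 20 min, then spot onto P81 paper, wash in 1% phosphoric acid and scintillation count. Substrate-free blank is subtracted. Duplicates, repeated twice.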
# [3] = molecular target: CDK5/p25 (Homo sapiens, UniProt Q00535); test: Radiometric protein kinase assay, CDK5/p25 phosphotransferase activity; conditions: for % Activity Change 1 μM: peptide 1 μM, negative = inhibition; for % Activity Change 1 μM / % Activity Change 10 μM / % Activity Change 50 μM / % Activity Change 100 μM / % Activity Change 250 μM / % Activity Change 500 μM: vs control without inhibitor, duplicate; for % Activity Change 10 μM: peptide 10 μM; for % Activity Change 50 μM: peptide 50 μM; for % Activity Change 500 μM: peptide 500 μM
# Chain of CDK5/p25 (Q00535 whole entry): as the sequence (Q00535 whole entry) above
# Procedure, shortened: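 GST-tagged CDK5/p25 co-expressed in Sf9 cells via baculovirus, 15 nM final, with calf thymus histone H1 (1 mg/ml final) in MOPS pH 7.2 buffer with MgCl2, EGTA, EDTA, DTT. Reaction started with [γ-33P]ATP (250 μM stock, 0.8 μCi) and run 20 min at 30°C. Products were spotted on P81 paper, washed in 1% phosphoric acid and scintillation-counted. No-substrate blank was subtracted. Peptide tested 1–500 μM against 10% DMSO control, two experiments in duplicate.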
# [4] = molecular target: ERK1 (Homo sapiens, UniProt P27361); test: Radiometric protein kinase assay, ERK1 phosphotransferase activity; conditions: for % Activity Change 1 μM: peptide 1 μM; for % Activity Change 10 μM: peptide 10 μM; for % Activity Change 50 μM: peptide 50 μM; for ERK1 activity inhibited by % compared to control / % Activity Change 500 μM: peptide 500 μM
# Chain of ERK1 (P27361 whole entry, species assumed): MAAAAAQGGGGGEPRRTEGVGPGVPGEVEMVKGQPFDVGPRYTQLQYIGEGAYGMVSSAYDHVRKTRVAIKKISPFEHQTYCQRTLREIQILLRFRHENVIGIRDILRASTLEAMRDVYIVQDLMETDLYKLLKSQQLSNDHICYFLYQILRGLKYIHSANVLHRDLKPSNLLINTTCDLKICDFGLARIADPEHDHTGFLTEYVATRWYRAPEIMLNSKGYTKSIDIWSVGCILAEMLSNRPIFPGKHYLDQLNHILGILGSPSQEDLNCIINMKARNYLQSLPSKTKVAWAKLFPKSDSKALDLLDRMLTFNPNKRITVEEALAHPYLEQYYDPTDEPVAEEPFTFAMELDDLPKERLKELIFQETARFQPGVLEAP
# Procedure, shortened: as §1
Compound,IC50 [1],% Activity Change 1 μM [1],% Activity Change 10 μM [1],% Activity Change 50 μM [1],% Activity Change 100 μM ([1]; peptide 100 μM),% Activity Change 250 μM ([1]; peptide 250 μM),% Activity Change 500 μM [1],% Activity Change 1 μM ([2]; duplicate),% Activity Change 10 μM ([2]; duplicate),% Activity Change 50 μM ([2]; duplicate),GSK3β phosphotransferase activity activated by % compared to control [2],% Activity Change 500 μM ([2]; duplicate),IC50 [3],% Activity Change 1 μM [3],% Activity Change 10 μM [3],% Activity Change 50 μM [3],% Activity Change 100 μM ([3]; peptide 100 μM),% Activity Change 250 μM ([3]; peptide 250 μM),% Activity Change 500 μM [3],% Activity Change 1 μM ([4]; duplicate),also measured
CC[C@H](C)[C@H](NC(=O)[C@H](CCC(N)=O)NC(=O)[C@@H](NC(=O)[C@H](CCSC)NC(=O)[C@H](CCCCN)NC(=O)[C@H](CO)NC(=O)[C@@H](NC(=O)[C@H](CCSC)NC(=O)[C@H](CC(C)C)NC(=O)[C@H](CC(N)=O)NC(=O)[C@@H](NC(=O)[C@@H](NC(=O)[C@H](CO)NC(=O)[C@H](CC(C)C)NC(=O)[C@H](C)NC(=O)[C@H](CCCNC(=N)N)NC(=O)[C@H](CCC(=O)O)NC(=O)[C@H](Cc1ccc(O)cc1)NC(=O)[C@H](Cc1ccccc1)NC(=O)[C@H](C)NC(=O)[C@H](CC(N)=O)NC(=O)[C@@H](N)CCCCN)[C@@H](C)CC)[C@@H](C)CC)[C@@H](C)O)C(C)C)C(=O)N[C@@H](CC(N)=O)C(=O)N[C@H](C(=O)O)C(C)C [p5-MT] (H-KNAFYERALSIINLMTSKMVQINV-OH),83 µM,–3%,–14%,–35%,–57%,–73%,–84%,–1%,3%,6%,40%,40%,119 µM,2%,–8%,–22%,–46%,–73%,–85%,1%,"CDK5/p35 phosphotransferase activity inhibited by % compared to control ([1]; peptide 100 μM): 57%; CDK5/p25 phosphotransferase activity inhibited by % compared to control ([3]; peptide 100 μM): 46%; IC50 [4]: 425 µM; % Activity Change 10 μM ([4]; duplicate): 0%; % Activity Change 50 μM ([4]; duplicate): –2%; % Activity Change 250 μM ([4]; peptide 250 μM, duplicate): –35%; ERK1 activity inhibited by % compared to control [4]: 54%; % Activity Change 500 μM ([4]; duplicate): –54%"
CC[C@H](C)[C@H](NC(=O)[C@H](CCC(N)=O)NC(=O)[C@H](CC(C)C)NC(=O)[C@H](CCSC)NC(=O)[C@H](CCCCN)NC(=O)[C@H](CO)NC(=O)[C@H](CO)NC(=O)[C@H](CCSC)NC(=O)[C@H](CC(C)C)NC(=O)[C@H](CC(N)=O)NC(=O)[C@@H](NC(=O)[C@@H](NC(=O)[C@H](CO)NC(=O)[C@H](CC(C)C)NC(=O)[C@H](CS)NC(=O)[C@H](CCCNC(=N)N)NC(=O)[C@H](CC(=O)O)NC(=O)[C@H](Cc1c[nH]c2ccccc12)NC(=O)[C@H](Cc1ccccc1)NC(=O)[C@H](C)NC(=O)[C@H](CCC(=O)O)NC(=O)[C@@H](N)CCCCN)C(C)C)[C@@H](C)CC)C(=O)N[C@@H](CC(N)=O)C(=O)N[C@@H](C)C(=O)O [p5-WT] (H-KEAFWDRCLSVINLMSSKMLQINA-OH),217 µM,2%,–2%,–10%,–29%,–53%,–76%,–3%,–1%,0%,24%,24%,169 µM,0%,–13%,–20%,–41%,–59%,–72%,0%,"CDK5/p35 activity inhibited by % compared to control ([1]; peptide 250 μM): 53%; % Activity Change 100 μM ([2]; peptide 100 μM, duplicate): 8%; % CFC (percent change from control) ([3]; 79-peptide scan, relative to p5-WT peptide (#1), negative = greater inhibition): 0%; CDK5/p25 phosphotransferase activity inhibited by % compared to control ([3]; peptide 250 μM): 59%; % Activity Change 10 μM ([4]; duplicate): 0%; % Activity Change 50 μM ([4]; duplicate): –3%; % Activity Change 100 μM ([4]; peptide 100 μM, duplicate): –6%; ERK1 activity inhibited by % compared to control [4]: 25%; % Activity Change 500 μM ([4]; duplicate): –25%"
